Data from PubChem BioAssay.
Activity calls are given as the source filed them.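 The calls were made as follows: active = duplicate-averaged activation above buffer control mean plus 5 SD of those controls; inactive = the rest.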

test: thallium flux activation in parental CHO cells, counter-screen for KCNQ1 potentiator project (AID 493006); conditions: parental CHO-K1 cells, FluxOR thallium flux, at 10 µM; hits give high values;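 as to activation: fluorescence ratio of max minus min over baseline after K+ and Tl+ depolarization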
Method in brief: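 Material: untransfected host CHO-K1 cells with FluxOR thallium dye. Timing: overnight 37 °C plating, 90 min RT dye, 20 min compound. Detection: kinetic FluxOR fluorescence, 10 s baseline, 110 s after stimulus. Read-out basis: max-minus-min fluorescence over baseline, percent of buffer-to-R-L3 span. Replicates: duplicate wells per compound, percent values averaged.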

| SMILES | outcome | activation |
| --- | --- | --- |
| Cc1onc(-c2ccccc2)c1C(=O)NC(=S)NNC(=O)c1ccccc1O | inactive |  |
| CCOC(=O)CNC(=O)N1CCc2ccc(NC(=O)c3ccccc3Cl)cc2C1 | inactive |  |
| Cc1cccc(/N=C/c2sc3ccccc3c2O)n1 | inactive |  |
| N#CC(c1ccccc1)c1ccc2c(C(F)(F)F)cc(C(F)(F)F)nc2n1 (stereo not drawn) | inactive |  |
| CCc1ccc2oc(C(=O)NC3CCS(=O)(=O)C3)cc(=O)c2c1 (stereo not drawn) | inactive |  |
| Cc1ccccc1C(OCCN(C)C)C1CCCCC1 (stereo not drawn) | inactive |  |
| CC(OC(=O)CC1Sc2ccccc2NC1=O)C(=O)NC1CCCC1 (stereo not drawn) | inactive |  |
| O=C1c2ccccc2C2(c3cc(C(F)(F)F)cc(C(F)(F)F)c3)NCCN12 (stereo not drawn) | inactive |  |
| CCOC(=O)CSC(=S)NC(=O)c1ccc(OC)cc1 | inactive |  |
| O=C(Nc1nnc(-c2ccco2)o1)c1ccc(Cl)cc1 | inactive |  |
| Cc1cccc(-c2nnc(NC(=O)c3ccc(Cl)cc3)o2)c1 | inactive |  |
| O=c1c2c(-c3ccco3)csc2nc(SCc2cn3cccnc3n2)n1-c1ccccc1 | inactive |  |
| Cc1nc(=S)c2c([nH]1)-c1ccccc1CC21CCCCC1 | inactive |  |
| C=CCn1c(O)c(N=NC(=S)Nc2ccccc2F)c2cc(S(=O)(=O)N3CCOCC3)ccc21 | inactive |  |
| CCN(CC)CCn1c(=S)[nH]c2cc(C(=O)NCc3ccc(C)cc3)ccc2c1=O | inactive |  |
| CCOc1ccc2nc(/N=C/c3c(C)[nH]n(-c4ccccc4)c3=O)sc2c1 |  | 370% (active) |
| O=S(=O)(NCCOc1ccccc1)c1ccc2ccccc2c1 | inactive |  |
| CCOC(=O)c1ccc(N2C(=O)C3ON(c4ccccc4)C(c4ccco4)C3C2=O)cc1 (stereo not drawn) | inactive |  |
